From ChEMBL document CHEMBL3853352, “Anti-tubercular activities of 5,6,7,8-tetrahydrobenzo[4,5]thieno[2,3-d]pyrimidin-4-amine analogues endowed with high activity toward non-replicative Mycobacterium tuberculosis” (Bioorg Med Chem, 2016)
pIC50: −log10 of the molar value. Values after ≈ are worked out from the molar mass of the structure shown.

Legend:
[1] = system: Mycobacterium tuberculosis; assay: Antimycobacterial activity against Mycobacterium tuberculosis H37Rv after 6 days by resazurin assay; type: functional; settings: 144 h
[2] = system: Mycobacterium tuberculosis; assay: Antimycobacterial activity against Mycobacterium tuberculosis H37Rv after 7 days by MABA; type: functional; settings: 168 h
Method in brief: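 M. tuberculosis H37Rv inoculum taken from fresh LJ medium, resuspended in 7H9-S (7H9, 0.1% casitone, 0.5% glycerol, OADC), adjusted to McFarland No. 1 and diluted 1:20. Serial two-fold drug dilutions in 7H9-S, with growth and sterile controls. Incubated 7 days at 37 °C in normal atmosphere, then alamar blue added and incubated overnight. MIC = lowest concentration preventing the blue-to-pink change.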

[3] = system: Mycobacterium tuberculosis; assay: Antimycobacterial activity against dormant stage of Mycobacterium tuberculosis H37Rv assessed as reduction in bacterial growth under nutrient starved conditions at 10 ug/ml for 7 days measured after 28 days; type: functional
Method in brief: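 H37Rv grown in 7H9/OADC, washed twice and resuspended in PBS, then held in sealed bottles at 37 °C for 6 weeks. Starved cultures exposed to compound at 10 ug/ml for 7 days. Cells diluted 10-fold serially to 10^-6 in 7H9/OADC and plated in triplicate. Incubated 28 days at 37 °C without agitation; wells with visible growth scored positive and MPN calculated.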

[4] = Cytotoxicity against mouse RAW264.7 cells assessed as inhibition of cell proliferation at 50 ug/ml after 48 hrs by MTT assay; type: toxicity
Method in brief: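 RAW 264.7 mouse macrophages grown in RPMI with 10% FBS and penicillin/streptomycin, then seeded at about 5000 cells/well on poly-L-lysine-coated plates. Pre-incubated 24 h at 37 °C, 5% CO2, then exposed to compound for 48 h. MTT (0.5 mg/ml) added for 3 h and formazan read at 595 nm.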

[5] = Inhibition of Mycobacterium tuberculosis ADH assessed as decrease in conversion of L-alanine to pyruvate by measuring NADH by spectrophotometry; design: species or system Mycobacterium tuberculosis H37Rv
Method in brief: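 Mtb L-AlaDH oxidative deamination of L-alanine to pyruvate at 37 °C. NADH formation read at 340 nm. Compounds tested from 25 µM to 0.5 µM. Background read from the reaction mixture without enzyme. IC50 values calculated from the concentration series.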

[6] = system: Mycobacterium tuberculosis H37Rv; assay: Inhibition of Mycobacterium tuberculosis ADH assessed as decrease in conversion of L-alanine to pyruvate at 25 uM by measuring NADH by spectrophotometry
[7] = system: Mycobacterium tuberculosis; assay: Binding affinity to Mycobacterium tuberculosis ADH assessed as change in melting temperature by Sypro orange dye based differential scanning fluorimetry
Method in brief: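 Thermal shift assay on Mtb L-AlaDH (100 µg/ml, 10 µl) in 100 mM HEPES-NaOH pH 7.8 with 6 µl of 15× Sypro Orange; compounds added in <10% DMSO. Samples equilibrated 3 min at 25 °C, then ramped to 95 °C in 0.1 °C steps. Tm taken as the lowest point of the first-derivative plot; shift measured against the native protein.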

[8] = target: T1, L-lysine-epsilon aminotransferase (Mycobacterium tuberculosis) (UniProt P9WQ77); assay: Inhibition of Mycobacterium tuberculosis LAT at 25 uM
T1 sequence (whole entry): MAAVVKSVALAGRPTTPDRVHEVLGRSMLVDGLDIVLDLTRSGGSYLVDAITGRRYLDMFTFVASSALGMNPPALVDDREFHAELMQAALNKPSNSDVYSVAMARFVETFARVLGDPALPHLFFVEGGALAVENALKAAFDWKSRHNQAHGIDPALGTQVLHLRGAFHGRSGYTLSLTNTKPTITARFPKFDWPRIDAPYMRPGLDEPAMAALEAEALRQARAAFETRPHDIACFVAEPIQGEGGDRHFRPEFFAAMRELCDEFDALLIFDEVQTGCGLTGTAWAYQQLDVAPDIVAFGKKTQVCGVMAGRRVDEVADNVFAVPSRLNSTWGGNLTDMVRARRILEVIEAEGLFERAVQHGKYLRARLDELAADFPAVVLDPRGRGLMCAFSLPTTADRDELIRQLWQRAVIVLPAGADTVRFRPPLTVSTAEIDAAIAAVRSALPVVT

Cc1cccc(-c2nc(Nc3ccncn3)c3c(C)csc3n2)n1
MIC [1]: 0.76 µM (≈ 0.254 µg/mL)

CCc1nc(NCCc2ccccc2)c2c3c(sc2n1)CCCC3
MIC [2]: 37 µM (≈ 12.5 µg/mL) | fold change (FC) [3]: >1 | inhibition at 48 h, 50 ug/ml [4]: 25.2% | pIC50 [5]: 5.74 | inhibition [6]: 50% | ΔTm [7]: 1.4 °C | inhibition [8]: < 50%
